# Assay results gathered from unrelated publications.
# Lines come from different studies, so protocols differ.
# Effect on: cell growth or viability
SMILES,cell line,method,time,measurement,result
O=C(NO)c1ccc(CNc2nc3cccc(-c4ccc5c(c4)OCO5)n3n2)cc1,NCI-H23,SRB,,GI50,0.66 µM
Cc1c(C(=O)O)ccc2c3n(nc12)[C@@H]1[C@H](C3)N(CC2CC2)[C@@]2(C(=O)Nc3cc(Cl)ccc32)[C@H]1c1cccc(Cl)c1F,Rh18,,,GI50,0.00023 µM
C=CC(=O)N1CCN(c2nc(=O)n(-c3c(C)ccnc3C(C)C)c3nc(-c4c(O)cccc4F)c(F)cc23)[C@@H](C)C1,SW1573,ATP luminescence,,IC50,> 10 µM
COc1cc2nc(N3CCN(C(=O)c4ccco4)CC3)nc(N)c2cc1OC,C6661,MTT,48 h,IC50,27.4 µM
Cc1noc2c1-c1ccccc1C(c1ccc(Cl)cc1)=N[C@H]2CC(N)=O,MOLM-13,ATP luminescence,72 h,IC50,0.474 µM
C=CC(=O)c1cccnc1Nc1cc(C(F)(F)F)ccc1OCc1ccccc1,NCI-H23,SRB,48 h,GI50,16.5 µM
C[C@@H]1CC2=C(CN1Cc1cccc(C#N)c1)C(=O)N(Cc1ccc(Br)cc1)C1=NCCN12,MOLM-13,MTS,,IC50,0.00793 µM
Cc1cc(/C=C/C#N)cc(C)c1Nc1ccnc(Nc2ccc(C#N)cc2)n1,C6661,MTT,48 h,IC50,4.67 µM
O=C(O)c1cccnc1Nc1cccc(C(F)(F)F)c1,NCI-H23,SRB,48 h,GI50,> 30 µM
C=CC(=O)NC1CCN(c2ncc3ncnc(Nc4ccc(Oc5ccc6c(c5)ncn6C)c(C)c4)c3n2)CC1,SNU-601,,,EC50,0.00422 µM
C=CC(=O)c1cccnc1Nc1cc(C(F)(F)F)ccc1OC,NCI-H23,SRB,48 h,GI50,6.67 µM
CNC(=O)c1cc(Oc2ccc(NC(=O)Nc3ccc(Cl)c(C(F)(F)F)c3)cc2)ccn1,NCI-H23,MTT,72 h,IC50,4.25 µM
